VIM-2 inh: VIM-2 metallo-beta-lactamase inhibitors, primary screen, biochemical, epi-absorbance readout, Pseudomonas aeruginosa enzyme. purified VIM-2, nitrocefin hydrolysis, epi-absorbance fluorescence. inhibition, % at 5.6 µM. actives 0.89% (n = 290,000);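 active means inhibition above the mean of all tested compounds plus 3 SD, cutoff set per screening run, cut at about 7.5% in these data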;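 further: red hydrolysis product quenches plate fluorescence so inhibitors raise well fluorescence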
PolyA inh: polyadenylation inhibitors in yeast reporter cells, primary screen, luminescence, S. cerevisiae. S. cerevisiae SKY197-pL101 polyadenylation reporter, beta-gal luminescence; efflux-impaired pdr1/pdr3 knockout yeast; score 100 = 6 SD above DMSO. activity score, % at 12 µM. actives 0.02% (n = 300,000);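 active means lowest replicate activity score at least 50, where 100 means six control SD above control mean; inconclusive means lowest score under 50 but half or more replicates reach 50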;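 further: yeast exposed to compound for 9 h at 30 °C; higher score means more reporter readthrough which indicates perturbed polyadenylation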
NALP1 yeast inh: NALP1 inflammasome inhibitors in reconstituted yeast, colorimetric, S. cerevisiae, triplicate retest. inhibition, % at 10 µM. actives 0.61% (n = 280,000). S. cerevisiae NALP1/ASC/caspase-1 growth, X-gal OD620, 72 h; in the data active means inhibition mostly above about 24%, no sharp cut-off; inactive means mostly below about 32%
IMP-1 inhibitor: IMP-1 metallo-beta-lactamase inhibitors, primary screen, biochemical, epi-absorbance readout, Pseudomonas aeruginosa enzyme; actives 0.45% (n = 290,000); inhibition, % at 5.6 µM; purified IMP-1, nitrocefin hydrolysis, epi-absorbance fluorescence;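 active means inhibition above the mean plus 3 SD of all compounds in the same screening run, cut at about 4.5% in these data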
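System: purified IMP-1; amount: IMP-1 0.2 nM before substrate addition; compound: single dose, 5.6 µM; times: 25 °C, 15 min preincubation, 25 min reaction; signal: Epi-absorbance via hydrolysed-nitrocefin quenching of white-plate fluorescence, 480/530 nm, EDTA stop; benchmarks: DMSO with and without IMP-1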
Mot1-301 SUMO: yeast Mot1-301 growth rescue at high temperature, primary screen, SUMOylation pathway inhibitor project, S. cerevisiae, ATP luminescence, 38.5C; S. cerevisiae Mot1-301 growth rescue; percent above DMSO median, 100 means doubled; growth rescue, % at 18.8 µM; actives 1% (n = 320,000);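 active means every valid replicate shows activation above 250% relative to neutral control wells; inactive means the rest, any valid replicate at or below 250%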
NLRP3 yeast inh: NALP3 inflammasome inhibitors in reconstituted yeast, primary screen, luminescence, uHTS | inhibition, % at 10 µM | AID 2825, 2010 | Yeast reconstituted NLRP3/ASC/caspase-1, beta-gal luminescence, 24 h | actives 0.39% (n = 330,000);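 active means inhibition of 50% or more; inactive means inhibition below 50%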
Mot1 SUMO dose: growth restoration of Mot1-301 yeast on galactose, dose response, SUMO pathway inhibitor project, whole organism, S. cerevisiae, ATP luminescence, cherry-picked samples; shares compounds with Mot1-301 SUMO; growth activity, percent, % at 42 µM; S. cerevisiae Mot1-301 galactose growth, 24 h; -100 = growth of slx-deleted rescue strain; AID 493004, 2010; 2,300 tested, under 10 active;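 active means Signal drops as the depositor expects, and the fitted half-maximal dose is no more than ten times the top valid tested dose; inconclusive means Poor fit, or a flat curve whose signal drops by 30% to 70%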;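 further: more negative values mean stronger growth rescue toward the control strain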
A number is an active result; - = inactive; ? = inconclusive; . = no result given; + = active, no number. Most compounds without a hit are left out; they make up all but 2.9% or so of the library.

SMILES	VIM-2 inh	PolyA inh	NALP1 yeast inh	IMP-1 inhibitor	Mot1-301 SUMO	NLRP3 yeast inh	Mot1 SUMO dose
S=C(Nc1ccc(Cl)cc1)N1CCN(Cc2ccccc2)CC1	-	-	-	-	590	-	-
COc1ccc2[nH]cc(C(=O)C(=O)N3CCCCC3)c2c1	-	-	-	-	695.1	-	-
COC(=O)C(NC(C)=O)(Nc1nc2ccc(S(C)(=O)=O)cc2s1)C(F)(F)F (stereo unspecified)	-	-	-	-	+	-	-
COc1cc(C(=O)Nc2sc3c(c2C(=O)O)CCC(C)C3)cc(OC)c1OC (stereo unspecified)	-	-	-	-	438	-	-
CC(SC#N)C(=O)C12CC3CC(CC(C3)C1)C2 (stereo unspecified)	-	-	-	-	386	-	-
COc1cc2c(=O)n(-c3ccc(C)cc3)c(=O)n(CC(=O)c3ccc4c(c3)OCO4)c2cc1OC	-	-	-	-	694	-	-
Cc1ccc(-c2csc(C3=C(O)CN(NC(=O)c4ccco4)C3=N)n2)cc1	-	-	-	-	375.5	-	-
Cc1cc(C(=O)NNC(=O)c2ccc(C)s2)c(C)o1	.	-	.	.	476	-	-
CCN(CC(=O)Nc1c(F)cccc1F)C(=O)CSc1nnc(-c2ccco2)n1CC	-	-	-	-	-	-	.
O=C(CSc1nc(-c2ccco2)cc(C(F)(F)F)n1)N1CCSCC1	-	-	-	-	-	-	.
Cc1cccn2c(=O)c3cc(C(=O)N4CCCCC4C)sc3nc12 (stereo unspecified)	.	.	.	.	-	-	.
Cc1cc(NC(=O)/C=C/c2ccco2)ccc1NC(=O)c1ccccc1	-	-	-	-	432	-	-
Cc1ccc(-c2nn(CC(=O)NCC3CCCO3)c(=O)c3ccccc23)cc1 (stereo unspecified)	-	-	-	-	-	-	.
Cc1[nH]c(=S)c(C#N)c(C)c1C(=O)Nc1ccccc1	-	-	-	-	-	-	.
CC(C)(C)NC(=O)CN(C(=O)CCC(=O)Nc1nccs1)c1ccc2c(c1)OCCO2	-	-	-	-	543	-	-
Cc1noc(C)c1S(=O)(=O)N(C)C[C@H]1Oc2ccc(NS(=O)(=O)c3cn(C)cn3)cc2C(=O)N([C@H](C)CO)C[C@@H]1C	.	.	.	.	-	-	.
COCCCn1c(=O)c2ccccc2n(Cc2ccccc2C)c1=O	-	-	-	-	455	-	-
CC1Cc2ccccc2N1C(=O)CN1C(=O)COc2ccccc21 (stereo unspecified)	-	-	-	-	-	-	.
CCCCc1ccc(NC(=S)N2CCN(C(=O)c3ccco3)CC2)cc1	-	-	-	-	-	-	.
COc1ccc(NC(=O)c2ccc(-c3ccc([N+](=O)[O-])cc3)o2)cc1	-	-	-	-	-	-	.
CC(NC(=O)OCc1ccccc1)C(=O)N1CC(O)CC1C(=O)O (stereo unspecified)	-	-	-	-	451	.	-
CCOC(=O)N1CCN(C(=O)c2ccccc2-c2ccccc2)CC1	-	-	-	-	436.1	-	-
Cc1cccc(N(C(=O)c2csnn2)C(C(=O)NC(C)(C)C)c2cccnc2)c1 (stereo unspecified)	-	-	-	-	-	-	.
CCCCNc1c([N+](=O)[O-])c(=O)n(C)c2ccccc12	-	-	-	-	-	-	.
O=S(=O)(CCN1CCN(c2ccccn2)CC1)c1ccc(F)cc1	-	-	-	-	-	-	.
SMILES	VIM-2 inh	PolyA inh	NALP1 yeast inh	IMP-1 inhibitor	Mot1-301 SUMO	NLRP3 yeast inh	Mot1 SUMO dose
CN(C/C=C/c1ccccc1[N+](=O)[O-])Cc1ccccc1	-	-	-	-	372	-	-
CCC(=O)NN1CCc2cc3ccc(C)cc3nc21	-	-	-	-	-	-	.
CCC(C)NCCOc1ccccc1C (stereo unspecified)	-	-	-	27.7	385.8	-	-
CCC(C(=O)Nc1ccc(C(=O)N2CCCC2)cc1)c1ccccc1 (stereo unspecified)	-	-	-	-	-	-	.
O=C(CN1C(=O)NC2(CCCCCC2)C1=O)NCc1ccc(Cl)cc1	.	.	.	.	-	-	.
COc1ccc(Cc2nnc(NC(=O)Nc3ccccc3)s2)cc1OC	-	-	-	-	-	-	.
CCOC(=O)c1ccccc1NC(=O)C1CC(=O)N(C2CCCCC2)C1 (stereo unspecified)	-	-	-	-	385	-	-
O=C(COc1ccc(-n2cnnn2)cc1)NCCc1ccc(F)cc1	-	-	-	-	+	-	-
COc1ccc(Cl)cc1NS(=O)(=O)c1cccc(C(=O)NCC2(N(C)C)CCCCC2)c1	-	-	-	-	-	-	.
O=C(C1CCC(CNc2c(N3CCCCC3)c(=O)c2=O)CC1)N1CCN(C2CCCCC2)CC1 (stereo unspecified)	-	-	-	-	499.1	-	-
O=C(CCCCCN1C(=O)c2ccccc2C1=O)Nc1ccc(C(=O)O)cc1	-	-	-	-	-	-	.
CCOC(=O)C1=C(C)Nc2sc(C(=O)c3ccc(F)cc3)c(N)c2C1c1ccc(C(=O)OC)cc1 (stereo unspecified)	-	-	-	-	-	-	.
Cc1cccc(C(=O)N2CCN(S(=O)(=O)N3CCCCCC3)CC2)c1	-	-	-	-	-	-	.
S=C(NCc1ccco1)Nc1ccc(Oc2ccccc2)cc1	-	-	-	-	-	-	.
CC(OC(=O)CCC(=O)c1ccc(Cl)s1)C(=O)NC1(C#N)CCCCC1 (stereo unspecified)	.	.	.	.	-	-	.
N#C/C(=C\c1ccc(Cl)s1)C(=O)N1CCN(c2ccccc2)CC1	-	-	-	-	-	-	.
CC1=CS(=O)(=O)CC1Sc1ncn[nH]1 (stereo unspecified)	-	-	-	-	557	-	-
COc1ccc(CNC(=O)C2(CC(=O)NC(C)(C)C)CCCC2)cc1	-	-	-	-	-	-	.
CC(C)CCN1C(=O)c2ccc(C(=O)Nc3c[nH]c(=O)[nH]c3=O)cc2C1=O	-	.	-	-	-	-	.
CSc1ccccc1NC(=O)COc1nsnc1N1CCOCC1	-	-	-	-	413	-	-
O=C(Nc1ccc(OC(F)(F)F)cc1)c1ccc2ccccc2n1	-	-	-	-	645	-	-
O=S(=O)(Nn1c(O)c(C=C2N=c3ccccc3=N2)sc1=S)c1ccccc1	-	-	-	-	907.9	-	-
CCOC(=O)c1cnc2c(cnn2C)c1NCCC#N	-	-	-	-	-	-	.
COc1ccc(-c2csc(Nc3cc(C)ccn3)n2)cc1C	-	-	-	-	515	-	-
